MrgX1 agonist = agonists of human MrgX1 receptor, primary screen, HEK293 cells, Fluo-4 calcium flux. B-score at 10 µM. hit rate 0.44% among 310,000. Mas-related G-protein coupled receptor member X1 (Homo sapiens), Q96LB2. Fluo-4 calcium fluorescence, agonist mode; stronger effect = higher value. AID 588627, 2011;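 active = calcium response B-score plate-corrected fluorescence ratio at least 3 library SD, with starting fluorescence B-score inside 5 SD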
Target sequence (Q96LB2 whole entry, looked up): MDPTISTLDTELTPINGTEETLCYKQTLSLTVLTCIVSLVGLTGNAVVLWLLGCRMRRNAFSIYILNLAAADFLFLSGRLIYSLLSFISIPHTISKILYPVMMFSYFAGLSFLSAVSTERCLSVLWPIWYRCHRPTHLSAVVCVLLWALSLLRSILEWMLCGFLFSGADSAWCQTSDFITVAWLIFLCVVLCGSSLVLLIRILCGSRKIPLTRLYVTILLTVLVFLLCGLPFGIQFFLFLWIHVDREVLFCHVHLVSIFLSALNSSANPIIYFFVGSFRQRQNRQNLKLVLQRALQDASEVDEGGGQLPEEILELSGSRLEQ
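Assay system: MrgX1-expressing HEK293 cells / Amount: fifteen thousand cells per well / Doses: test compound in the initial addition of three / Timing: cells plated overnight, dye loaded 0.5 h 37 °C, 0.5 h room temperature / Technique: kinetic calcium dye fluorescence, Fluo-4 NW / Control set: positive and negative controls per plate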
RGS4 inh = RGS4 inhibitors, primary screen, cell-based, HEK293 M3R inducible RGS4, calcium flux; Regulator of G-protein signaling 4 (Homo sapiens), P49798; Fluo-4 calcium flux; stronger effect = higher value; triggered by carbachol at its EC20; B-score at 10 µM; hit rate 0.45% among 310,000; AID 463165, 2010;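 active = B-score, a plate-corrected calcium signal, over three deviations above library mean, with baseline fluorescence within five deviations of library mean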;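 note: RGS4 expression induced by doxycycline in cells with stable M3 receptor; B-score is computed from the integrated fluorescence ratio over baseline after carbachol; higher B-score means a larger calcium signal and so more RGS4 inhibition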
Target sequence (P49798 whole entry, looked up): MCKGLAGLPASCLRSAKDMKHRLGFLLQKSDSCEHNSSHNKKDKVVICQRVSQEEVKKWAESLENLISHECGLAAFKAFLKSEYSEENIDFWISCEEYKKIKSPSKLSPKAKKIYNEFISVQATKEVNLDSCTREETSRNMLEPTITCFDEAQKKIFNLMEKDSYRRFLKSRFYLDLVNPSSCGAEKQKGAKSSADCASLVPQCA
MrgX1 PAM = positive allosteric modulators of MrgX1, primary screen, HEK293 cells, Fluo-4 calcium flux. Mas-related G-protein coupled receptor member X1 (Homo sapiens), Q96LB2. FDSS; stronger effect = higher value. B-score at 10 µM. hit rate 0.63% among 310,000. AID 588675, 2011;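 active = plate-corrected calcium response at least 3 library SD above typical, normal starting fluorescence, not activating the receptor alone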;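 note: compound read alongside a low EC10 to EC30 dose of BAM8-22 agonist; peak minus trough fluorescence over baseline measured at the second addition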
RGS4 pot = RGS4 potentiators or activators, primary screen, cell-based, HEK293 M3R inducible RGS4, calcium flux; B-score at 10 µM; hit rate 0.92% among 310,000; carbachol calcium flux Fluo4; stronger effect = lower value;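 active = B-score of the integrated calcium signal more than 4 SD below the library mean, with starting fluorescence not abnormally high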;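 note: negative B-score means reduced calcium response which marks RGS4 activation or potentiation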
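Assay system: Inducible-RGS4 HEK293 cells carrying M3 receptor | Schedule: Compound preincubation 20 min at room temperature before agonist | Signal: Kinetic calcium fluorescence imaging with Fluo4-AM dye, 2 µM | Read-out basis: B score from integrated fluorescence ratio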
MrgX1 antag = antagonists of human MrgX1 receptor, primary screen, HEK293 cells, Fluo-4 calcium flux; BAM8-22 antagonism; stronger effect = lower value; Mas-related G-protein coupled receptor member X1 (Homo sapiens), Q96LB2; hit rate 1.3% among 310,000; B-score at 10 µM;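 active = calcium-response B-score plate-corrected more than 3 library SD below zero, starting fluorescence within 5 deviations, no agonist response on first addition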;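 note: peak minus trough fluorescence over baseline after final BAM8-22 challenge near maximal dose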
MrgX1 antag conf = MrgX1 receptor antagonists, duplicate retest, confirmation, HEK293 cells, Fluo-4 calcium flux; shares compounds with MrgX1 antag; BAM8-22 calcium flux; stronger effect = lower value; remaining BAM8-22 calcium response % of control (stronger effect = lower value), % at 10 µM; hit rate 19% among 2,300;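 active = remaining agonist calcium response no higher than 100% minus 3 SD of agonist-only control wells, with starting fluorescence near control levels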;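 note: agonist BAM8-22 given at a near maximal EC90 to ECmax level; peak minus minimum fluorescence divided by baseline after agonist addition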
HEK293 Ca flux = nonspecific calcium signal in parental HEK293, confirmation, counter-screen for MrgX1 antagonist project, parental HEK293 cells, Fluo-4 calcium flux | shares compounds with MrgX1 antag | Fluo-4 calcium fluorescence, FDSS | fluorescence ratio F(max-min)/F0 at 10 µM | hit rate 2% among 4,000;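 active = duplicate-averaged calcium fluorescence ratio at least three times the standard deviation of buffer wells, a nonspecific response in parental cells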
HEK293 Ca counter = calcium response in parental HEK293 cells, primary screen, counter-screen for MrgX1 allosteric activator project, cell-based, Fluo-4 calcium flux, duplicate. shares compounds with MrgX1 antag. Fluo-4 fluorescence ratio; stronger effect = higher value. fluorescence ratio F(max-min)/F0 at 10 µM. hit rate 0.4% among 4,000;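 active = calcium fluorescence ratio, averaged over duplicates, at least 3 SD of the buffer-well ratio, meaning a nonspecific response in receptor-free cells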;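 note: untransfected parental HEK293 lacking MrgX1 used as counterscreen for MrgX1 allosteric activators; fluorescence change taken during the second addition on a kinetic imager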
HEK293 Ca cntr2 = calcium response in parental HEK293 cells, primary screen, counter-screen for MrgX1 agonist project, cell-based, Fluo-4 calcium flux, duplicate, agonist mode. AID 624115, 2012. Fluo-4 calcium fluorescence (FDSS); stronger effect = higher value. fluorescence ratio F(max-min)/F0 at 10 µM. hit rate 8.7% among 4,000. shares compounds with MrgX1 antag;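 active = calcium fluorescence ratio at least three times the spread of buffer wells, meaning a non-specific response in parental cells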
Numbers stand for hits; - = inactive; . = no result shown. Sampled rows, rich in hits. Any-hit rate of the full collection: about 3.5%.

SMILES | MrgX1 agonist | RGS4 inh | MrgX1 PAM | RGS4 pot | MrgX1 antag | MrgX1 antag conf | HEK293 Ca flux | HEK293 Ca counter | HEK293 Ca cntr2
CC(C)(CNC(=O)c1ccc(NS(=O)(=O)c2ccc(Br)cc2)cc1)N1CCOCC1 | - | - | - | - | -6.5 | 51% | - | - | -
O=S(=O)(c1ccccc1Cl)N1CCC(O)(c2ccc3c(c2)OCO3)CC1 | - | - | - | - | -4.89 | - | - | - | -
CCOC(=O)c1sc(NC(=O)Nc2cccc(Cl)c2)cc1C | - | - | - | - | -6.1 | 57% | - | - | -
CCc1cccc(NC(=O)C2CC2c2ccccc2)c1 (stereo not drawn) | - | - | - | - | - | . | . | . | .
CC(=O)N1CCN(C(=O)c2cc(S(=O)(=O)N3CCCCC3)ccc2Cl)CC1 | - | - | - | - | - | . | . | . | .
C=CCn1c(SCc2cccc(C#N)c2)nnc1-c1ccccc1O | - | - | - | - | -4.6 | - | - | - | -
Cn1nccc1C(=O)N1CCc2c([nH]c3ccccc23)C1c1ccc(F)cc1 (stereo not drawn) | - | - | - | - | -7.3 | - | - | - | -
COc1ccc2c(c1)CCCN2C(N)=O | - | - | - | - | -4.9 | - | - | - | -
O=C(c1ccco1)N1CCN(C(=O)c2ccccc2Oc2ccccc2)CC1 | - | - | - | - | -4.63 | 79.5% | - | - | -
COc1cc(NC(=O)CC(C)C)ccc1NC(=O)c1ccco1 | - | - | - | - | -5.2 | - | - | - | -
COc1ccc(NC(=O)CC2Oc3ccccc3NC2=O)c(OC)c1 (stereo not drawn) | - | - | - | - | - | . | . | . | .
O=c1c2ccccc2sn1-c1ccc(S(=O)(=O)N2CCCC2)cc1 | - | - | - | - | - | . | . | . | .
CCCCN(Cc1ccco1)S(=O)(=O)c1ccc(-c2ccc(=O)[nH]n2)s1 | - | - | - | - | - | . | . | . | .
CC1CCCN(C(=O)c2cn(-c3ccccc3)nc2-c2cccnc2)C1 (stereo not drawn) | - | - | - | - | -6.83 | - | - | - | -
O=C(O)CCCC(=O)Nc1ccccc1C(=O)N1CCCC1 | - | - | - | - | -5.5 | - | - | - | -
COC(=O)c1ccccc1C(=O)N1CCCC(CNC(=O)c2ccc(F)cc2)C1 (stereo not drawn) | - | - | - | - | - | . | . | . | .
COc1ccc(-c2ccc(/C=C(\NC(=O)c3ccccc3)C(=O)N3CCOCC3)o2)cc1 | - | - | - | - | - | . | . | . | .
O=C(CSc1nnc(CNC(=O)c2ccccc2)o1)Nc1ccc2c(c1)OCCO2 | - | - | - | - | -5.6 | - | - | - | -
O=C(CSc1ccc(-c2ccc(Cl)cc2)nn1)N1CCCc2ccccc21 | - | - | - | - | - | . | . | . | .
Nc1c(C(=O)NC2CCCC2)sc2nc(-c3cccs3)ccc12 | - | - | - | - | -4.74 | - | - | - | -
COc1ccccc1CNC(=O)C(=O)NCC1CCCN1S(=O)(=O)c1cccs1 (stereo not drawn) | - | - | - | - | -4.8 | 83% | - | - | -
CCOc1ccc(NC(=O)COc2ccc(C(=O)NC(C)c3ccc(S(N)(=O)=O)cc3)cc2OC)cc1 (stereo not drawn) | - | - | - | - | - | . | . | . | .
COC(=O)CNc1cc(S(=O)(=O)N2CCCCC2)ccc1Oc1ccc(C(=O)OC)cc1 | - | - | - | - | - | . | . | . | .
Oc1cccc(-c2nc3ccccc3s2)c1 | - | - | - | - | - | . | . | . | .
CCOC(=O)/C(C#N)=C/c1cc2cc(C)c(C)cc2nc1Cl | - | - | - | - | - | . | . | . | .
SMILES | MrgX1 agonist | RGS4 inh | MrgX1 PAM | RGS4 pot | MrgX1 antag | MrgX1 antag conf | HEK293 Ca flux | HEK293 Ca counter | HEK293 Ca cntr2
C#CC[N+]1(CC#Cc2ccccc2)CCCCC1 | - | - | - | - | - | . | . | . | .
CC1C(=O)NN=C1C(=O)N/N=C/c1cccs1 (stereo not drawn) | - | - | - | - | -11 | - | - | - | -
COCCN=C1Sc2nc3ccc(C)cc3cc2CN1Cc1ccco1 | - | - | - | - | -5.4 | - | - | - | -
Cc1c(N=Cc2ccc(O)c(Br)c2)cccc1[N+](=O)[O-] | - | - | - | - | - | . | . | . | .
CCc1noc(C)c1C(=O)N1CCC(CCC(=O)Nc2cccc(C)c2)CC1 | - | - | - | - | - | . | . | . | .
Fc1ccc(Nc2ccc3ccccc3n2)c(F)c1 | - | - | - | - | - | . | . | . | .
CC1(C)C(C=C(Cl)Cl)C1C(=O)N1CCN(c2ccccc2)CC1 (stereo not drawn) | - | - | - | - | -6.6 | - | - | - | -
Cc1ccc(N2C(=O)CCC2=O)c(C)c1 | - | - | - | - | - | . | . | . | .
CCOC(=O)C1(Cc2ccccc2)CCCN(CCO)C1 (stereo not drawn) | - | - | - | - | -5 | - | - | - | -
COc1ccc(OC)c(-c2csc(N(CC3CCCO3)C(=O)Cc3ccccc3)n2)c1 (stereo not drawn) | - | - | - | - | - | . | . | . | .
COCCNC(=O)c1ccc(C)cc1C | - | - | - | - | -5.3 | 73% | - | - | -
COc1ccccc1/C=C/C=N/n1c(-c2n[nH]c3c2CCC3)n[nH]c1=S | - | - | - | - | - | . | . | . | .
O=C(CC(=O)Nc1nc(C23CC4CC(CC(C4)C2)C3)cs1)NCCO | - | - | - | - | -5.7 | 65% | - | - | -
Cc1ccc2[nH]c3c(c2c1)CN(C(C)C)CC3 | - | - | - | - | - | . | . | . | .
O=C(CSc1ccc(-c2cccs2)nn1)NCCc1ccccc1 | - | - | - | - | - | . | . | . | .
Cc1cc(C(=O)NC(C)c2ccccc2)c2cc(F)ccc2n1 (stereo not drawn) | - | - | - | - | -5.42 | - | - | - | -
Cc1ccc(C2c3c(-c4ccccc4O)n[nH]c3C(=O)N2Cc2ccncc2)cc1 (stereo not drawn) | - | - | - | - | - | . | . | . | .
